In brackets after ≈: the same amount, converted by molar mass. Activity calls are given as the source filed them. The calls are words filed in the database; no cut-off is given here.
How the values were obtained:
Staphylococcus aureus [1] = assay: Antibacterial activity against methicillin-resistant Staphylococcus aureus USA300 by CLSI method; assay type: functional
Topoisomerase IV = Topoisomerase IV (Staphylococcus aureus, UniProt P0C1S7+P0C1U9); assay: Inhibition of Staphylococcus aureus topoisomerase IV decatenation activity using kDNA as substrate by ethidium bromide/bromophenol blue staining based agarose gel electrophoresis analysis; assay type: protein-complex assay
Staphylococcus aureus [2] = assay: Antibacterial activity against Staphylococcus aureus harbouring GyrA D83N mutant by CLSI method; assay type: functional
Staphylococcus aureus [3] = assay: Antibacterial activity against cystic fibrosis isolate Staphylococcus aureus by CLSI method; assay type: functional
Staphylococcus aureus [4] = assay: Antibacterial activity against Staphylococcus aureus 3527 by CLSI method; assay type: functional
DNA gyrase [5] = target: DNA gyrase (Staphylococcus aureus, UniProt P0A0K8+P20831); assay: Inhibition of Staphylococcus aureus Gyrase supercoiling activity assessed as reduction in supercoiling pBR322 DNA by measuring relaxation by bromophenol blue staining based TAE gel method; assay type: protein-complex assay
K562 = assay: Growth inhibition of log-phase human K562 cells incubated for 48 hrs by NBTI cell counting analysis; assay type: functional, cell-based; conditions: Homo sapiens, K562, 48 h; read-out: IC50
Staphylococcus aureus [6] = assay: Antibacterial activity against Staphylococcus aureus ATCC 29213 by CLSI method; assay type: functional
[7] = Growth inhibition of human K/VP.5 cells incubated for 48 hrs by NBTI cell counting analysis; assay type: functional; conditions: K562, 48 h
[8] = target: Voltage-gated inwardly rectifying potassium channel KCNH2 (Homo sapiens, UniProt Q12809); assay: Inhibition of human ERG
Chain of Voltage-gated inwardly rectifying potassium channel KCNH2 (Q12809 whole entry): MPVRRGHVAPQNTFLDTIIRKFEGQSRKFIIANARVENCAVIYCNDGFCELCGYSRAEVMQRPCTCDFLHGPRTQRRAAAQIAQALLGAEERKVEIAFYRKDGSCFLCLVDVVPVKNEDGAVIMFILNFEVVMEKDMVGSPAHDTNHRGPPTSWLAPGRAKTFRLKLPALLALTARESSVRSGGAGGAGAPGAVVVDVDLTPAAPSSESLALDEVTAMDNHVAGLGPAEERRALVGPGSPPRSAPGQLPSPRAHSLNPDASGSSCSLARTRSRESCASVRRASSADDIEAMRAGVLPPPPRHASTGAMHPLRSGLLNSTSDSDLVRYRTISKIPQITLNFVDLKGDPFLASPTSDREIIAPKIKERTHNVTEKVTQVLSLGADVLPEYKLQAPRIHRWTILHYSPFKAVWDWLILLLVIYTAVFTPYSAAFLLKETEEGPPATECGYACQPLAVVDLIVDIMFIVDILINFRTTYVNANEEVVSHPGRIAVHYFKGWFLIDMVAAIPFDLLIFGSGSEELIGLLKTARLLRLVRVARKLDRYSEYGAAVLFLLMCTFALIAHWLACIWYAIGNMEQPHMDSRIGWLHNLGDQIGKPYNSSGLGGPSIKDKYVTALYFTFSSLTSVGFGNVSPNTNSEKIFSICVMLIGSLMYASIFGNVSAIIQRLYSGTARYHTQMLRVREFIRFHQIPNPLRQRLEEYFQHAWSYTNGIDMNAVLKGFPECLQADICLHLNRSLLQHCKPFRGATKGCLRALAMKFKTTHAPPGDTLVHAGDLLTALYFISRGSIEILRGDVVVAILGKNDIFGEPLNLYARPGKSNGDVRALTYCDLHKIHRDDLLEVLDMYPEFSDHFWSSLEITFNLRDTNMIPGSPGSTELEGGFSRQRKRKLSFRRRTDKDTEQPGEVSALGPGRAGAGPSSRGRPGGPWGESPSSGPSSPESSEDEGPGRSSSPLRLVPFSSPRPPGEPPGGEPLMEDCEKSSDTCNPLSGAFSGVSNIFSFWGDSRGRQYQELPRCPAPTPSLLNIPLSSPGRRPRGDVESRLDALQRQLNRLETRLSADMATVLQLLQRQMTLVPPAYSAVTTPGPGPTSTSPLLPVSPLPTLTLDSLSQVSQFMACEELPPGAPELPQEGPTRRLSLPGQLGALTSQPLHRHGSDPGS
Procedure, shortened: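 hERG channel inhibition was measured on the IonWorks Barracuda automated patch system. IC50 came from eight-point concentration–response curves with four replicates per concentration.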

Acinetobacter baumannii = assay: Antibacterial activity against Acinetobacter baumannii by CLSI method; assay type: functional
[9] = Thermodynamic solubility of the compound at pH 7.4; assay type: physicochemical; conditions: buffer, read-out: Therm_solubility
Procedure, shortened: (§1)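 Run at Charles River (Worcester). Plasma protein binding was measured in mouse, dog and human plasma. Thermodynamic solubility was measured in buffer at pH 7.4.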

[10] = Metabolic stability in CD1 mouse liver microsomes assessed as intrinsic clearance at 2 uM measured up to 120 mins by LC-MS/MS analysis; assay type: ADME, Microsome; conditions: 2 h
[11] = Plasma protein binding in dog; assay type: ADME, cell-free, Canis lupus familiaris; conditions: read-out: PPB (converted); procedure, shortened: as §1
[12] = Plasma protein binding in human; assay type: ADME, cell-free; conditions: read-out: PPB (converted); procedure, shortened: as §1
Bacillus anthracis = assay: Antibacterial activity against Bacillus anthracis by CLSI method; assay type: functional
[13] = Metabolic stability in CD1 mouse liver microsomes assessed as half life at 2 uM measured up to 120 mins by LC-MS/MS analysis; assay type: ADME, Microsome
[14] = Plasma protein binding in mouse; assay type: ADME, cell-free; conditions: read-out: PPB (converted); procedure, shortened: as §1
Staphylococcus aureus [15] = assay: Antibacterial activity against Staphylococcus aureus by CLSI method; assay type: functional
Procedure, shortened: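 MICs were determined by broth microdilution per CLSI guidelines, in triplicate at minimum. Strains were S. aureus ATCC 29213, MRSA USA300 and a cystic fibrosis respiratory isolate, and ranges are given where seen.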

Streptococcus pneumoniae = assay: Antibacterial activity against Streptococcus pneumoniae by CLSI method; assay type: functional
Enterococcus sp. = assay: Antibacterial activity against Enterococcus sp. by CLSI method; assay type: functional
Staphylococcus aureus [16] = assay: Antibacterial activity against fluoroquinolone-resistant methicillin-resistant Staphylococcus aureus by CLSI method; assay type: functional
Procedure, shortened: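 MICs against ciprofloxacin-resistant MRSA USA300, determined following CLSI guidelines. Each determination was run at least in triplicate, and observed ranges were reported where appropriate.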

[17] = Metabolic stability in CD1 mouse microsomes assessed as half life; assay type: ADME, Microsome
[18] = Permeability of the compound from apical to basolateral side in human Caco-2 cells; assay type: ADME, cell-based; conditions: read-out: permeability
HepaRG = assay: Cytotoxicity against human HepaRG cells at 100 uM by ATP depletion assay; assay type: cell-based
Procedure, shortened: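 An ATP depletion read-out in HepaRG cells gave cytotoxicity across 0.01–100 μM, reported as % cytotoxicity at 100 μM.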

[19] = Permeability of the compound from basolateral to apical side in human Caco-2 cells; assay type: ADME, cell-based; conditions: read-out: permeability
Procedure, shortened: (§2)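 Run at RTI International. Covers plasma protein binding (mouse, human; percent free), CACO-2 permeability and efflux, and microsomal stability (mouse and human microsomes) giving half-life.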

CYP2C8 = CYP2C8 (Homo sapiens, UniProt P10632); assay: Inhibition of CYP2C8 (unknown origin) at 10 uM relative to control; assay type: ADME
Chain of CYP2C8 (P10632 whole entry): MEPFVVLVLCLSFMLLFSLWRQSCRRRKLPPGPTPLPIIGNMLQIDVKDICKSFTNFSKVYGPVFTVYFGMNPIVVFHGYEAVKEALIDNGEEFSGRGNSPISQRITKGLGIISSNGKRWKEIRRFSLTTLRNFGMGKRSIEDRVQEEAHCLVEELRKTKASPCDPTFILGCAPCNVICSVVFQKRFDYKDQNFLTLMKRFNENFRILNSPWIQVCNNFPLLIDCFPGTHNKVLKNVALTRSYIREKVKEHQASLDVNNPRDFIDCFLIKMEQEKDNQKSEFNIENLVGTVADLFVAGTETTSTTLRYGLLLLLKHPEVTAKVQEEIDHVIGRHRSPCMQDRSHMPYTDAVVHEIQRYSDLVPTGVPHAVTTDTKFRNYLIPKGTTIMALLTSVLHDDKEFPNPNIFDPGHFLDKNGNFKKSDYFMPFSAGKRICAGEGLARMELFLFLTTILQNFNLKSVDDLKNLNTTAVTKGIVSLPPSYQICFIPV

CYP2C9 = CYP2C9 (Homo sapiens, UniProt P11712); assay: Inhibition of CYP2C9 (unknown origin) at 10 uM relative to control; assay type: ADME
Chain of CYP2C9 (P11712 whole entry): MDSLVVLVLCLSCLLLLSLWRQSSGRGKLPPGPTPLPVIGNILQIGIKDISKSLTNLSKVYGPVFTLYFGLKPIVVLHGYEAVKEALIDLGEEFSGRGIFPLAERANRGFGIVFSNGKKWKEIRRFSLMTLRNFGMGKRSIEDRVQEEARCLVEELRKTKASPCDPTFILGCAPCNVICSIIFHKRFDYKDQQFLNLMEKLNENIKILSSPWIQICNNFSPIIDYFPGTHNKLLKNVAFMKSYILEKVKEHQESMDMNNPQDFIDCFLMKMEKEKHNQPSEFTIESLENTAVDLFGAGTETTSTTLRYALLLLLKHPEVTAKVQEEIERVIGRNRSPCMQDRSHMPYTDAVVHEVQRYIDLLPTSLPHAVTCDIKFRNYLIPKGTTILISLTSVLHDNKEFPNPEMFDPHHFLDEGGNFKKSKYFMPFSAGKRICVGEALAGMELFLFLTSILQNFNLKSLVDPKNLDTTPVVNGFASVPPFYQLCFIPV

Staphylococcus aureus [20] = assay: Selectivity index, ratio of IC50 for inhibition of Staphylococcus aureus topoisomerase IV decatenation activity to IC50 for inhibition of Staphylococcus aureus DNA gyrase supercoiling activity
Procedure, shortened: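 Both IC50s were measured in gel-based assays with S. aureus enzymes: supercoiling inhibition for DNA gyrase and decatenation inhibition for TopoIV. The ratio is TopoIV IC50 divided by gyrase IC50.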

CYP2D6 = CYP2D6 (Homo sapiens, UniProt P10635); assay: Inhibition of CYP2D6 (unknown origin) at 10 uM relative to control; assay type: ADME
Chain of CYP2D6 (P10635 whole entry): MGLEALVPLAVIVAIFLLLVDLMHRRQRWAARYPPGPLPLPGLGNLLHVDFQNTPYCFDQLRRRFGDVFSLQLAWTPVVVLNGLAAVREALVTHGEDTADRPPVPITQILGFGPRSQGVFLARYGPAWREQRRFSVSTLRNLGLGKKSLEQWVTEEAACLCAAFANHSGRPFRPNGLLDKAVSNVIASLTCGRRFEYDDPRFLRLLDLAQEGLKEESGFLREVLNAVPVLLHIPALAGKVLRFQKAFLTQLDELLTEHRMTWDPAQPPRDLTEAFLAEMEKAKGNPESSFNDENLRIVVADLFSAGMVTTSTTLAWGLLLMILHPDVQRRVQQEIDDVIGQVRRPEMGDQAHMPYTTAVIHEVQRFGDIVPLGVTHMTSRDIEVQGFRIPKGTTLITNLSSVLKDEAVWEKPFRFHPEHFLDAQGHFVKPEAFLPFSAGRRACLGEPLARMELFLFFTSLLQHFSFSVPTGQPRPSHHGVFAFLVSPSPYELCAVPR

[21] = Metabolic stability in human microsomes assessed as half life; assay type: ADME, Microsome; procedure, shortened: as §2
CYP1A2 = CYP1A2 (Homo sapiens, UniProt P05177); assay: Inhibition of CYP1A2 (unknown origin) at 10 uM relative to control; assay type: ADME
[22] = target: Acetylcholinesterase (Homo sapiens) (UniProt P22303); assay: Inhibition of human recombinant acetylcholinesterase receptor expressed in HEK293 cells at 100 uM by spectrophotometry; assay type: cell-based
Chain of Acetylcholinesterase (Homo sapiens) (P22303 whole entry): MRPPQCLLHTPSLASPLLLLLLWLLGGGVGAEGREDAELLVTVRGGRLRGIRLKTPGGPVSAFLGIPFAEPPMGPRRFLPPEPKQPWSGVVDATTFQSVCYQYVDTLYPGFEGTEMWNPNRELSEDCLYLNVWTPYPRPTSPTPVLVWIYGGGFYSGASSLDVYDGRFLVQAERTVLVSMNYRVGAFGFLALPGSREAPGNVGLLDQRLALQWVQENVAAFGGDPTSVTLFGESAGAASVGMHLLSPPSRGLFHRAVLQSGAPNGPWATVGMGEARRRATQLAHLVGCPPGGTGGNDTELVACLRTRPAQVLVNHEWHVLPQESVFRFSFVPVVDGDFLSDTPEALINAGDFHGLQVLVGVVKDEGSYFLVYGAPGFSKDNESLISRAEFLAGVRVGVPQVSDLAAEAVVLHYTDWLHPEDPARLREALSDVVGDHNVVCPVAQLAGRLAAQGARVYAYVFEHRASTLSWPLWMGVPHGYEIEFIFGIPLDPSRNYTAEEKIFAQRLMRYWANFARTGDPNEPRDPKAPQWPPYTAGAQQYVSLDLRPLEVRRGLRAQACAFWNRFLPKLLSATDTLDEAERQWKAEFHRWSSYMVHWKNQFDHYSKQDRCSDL

[23] = target: 5-hydroxytryptamine receptor 2B (Homo sapiens) (UniProt P41595); assay: Displacement of [3H]Lysergic acid diethylamide from human recombinant 5HT2B receptor expressed in CHO-K1 cells at 100 uM by radioligand binding assay; assay type: cell-based
Chain of 5-hydroxytryptamine receptor 2B (Homo sapiens) (P41595 whole entry): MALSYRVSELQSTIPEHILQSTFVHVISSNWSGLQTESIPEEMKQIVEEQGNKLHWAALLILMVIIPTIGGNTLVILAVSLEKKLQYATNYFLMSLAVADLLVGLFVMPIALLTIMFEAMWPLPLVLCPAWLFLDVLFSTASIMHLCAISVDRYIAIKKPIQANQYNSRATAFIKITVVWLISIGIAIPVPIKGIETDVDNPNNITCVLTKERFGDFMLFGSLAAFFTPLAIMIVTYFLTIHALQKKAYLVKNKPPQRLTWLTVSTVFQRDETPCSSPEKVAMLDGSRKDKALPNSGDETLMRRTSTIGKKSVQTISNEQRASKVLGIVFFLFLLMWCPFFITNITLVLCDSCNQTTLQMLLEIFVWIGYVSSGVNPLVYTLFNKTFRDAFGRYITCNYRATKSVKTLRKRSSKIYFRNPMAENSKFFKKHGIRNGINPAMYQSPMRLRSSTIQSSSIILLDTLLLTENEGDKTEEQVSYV

CYP2B6 = CYP2B6 (Homo sapiens, UniProt P20813); assay: Inhibition of CYP2B6 (unknown origin) at 10 uM relative to control; assay type: ADME
Chain of CYP2B6 (P20813 whole entry): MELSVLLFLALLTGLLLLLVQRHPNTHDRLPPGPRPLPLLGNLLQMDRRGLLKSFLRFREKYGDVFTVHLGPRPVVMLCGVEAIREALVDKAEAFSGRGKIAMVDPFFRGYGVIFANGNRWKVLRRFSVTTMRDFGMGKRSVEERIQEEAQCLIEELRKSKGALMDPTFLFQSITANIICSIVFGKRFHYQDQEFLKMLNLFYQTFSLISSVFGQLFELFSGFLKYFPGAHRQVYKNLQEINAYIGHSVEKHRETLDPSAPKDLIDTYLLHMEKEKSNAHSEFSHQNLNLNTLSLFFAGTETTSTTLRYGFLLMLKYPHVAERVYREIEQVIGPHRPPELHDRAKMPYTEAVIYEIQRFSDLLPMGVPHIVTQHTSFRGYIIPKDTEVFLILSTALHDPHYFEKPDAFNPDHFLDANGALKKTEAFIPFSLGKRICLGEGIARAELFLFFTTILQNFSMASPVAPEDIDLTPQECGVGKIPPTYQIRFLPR

CYP2C19 = CYP2C19 (Homo sapiens, UniProt P33261); assay: Inhibition of CYP2C19 (unknown origin) at 10 uM relative to control; assay type: ADME
Chain of CYP2C19 (P33261 whole entry): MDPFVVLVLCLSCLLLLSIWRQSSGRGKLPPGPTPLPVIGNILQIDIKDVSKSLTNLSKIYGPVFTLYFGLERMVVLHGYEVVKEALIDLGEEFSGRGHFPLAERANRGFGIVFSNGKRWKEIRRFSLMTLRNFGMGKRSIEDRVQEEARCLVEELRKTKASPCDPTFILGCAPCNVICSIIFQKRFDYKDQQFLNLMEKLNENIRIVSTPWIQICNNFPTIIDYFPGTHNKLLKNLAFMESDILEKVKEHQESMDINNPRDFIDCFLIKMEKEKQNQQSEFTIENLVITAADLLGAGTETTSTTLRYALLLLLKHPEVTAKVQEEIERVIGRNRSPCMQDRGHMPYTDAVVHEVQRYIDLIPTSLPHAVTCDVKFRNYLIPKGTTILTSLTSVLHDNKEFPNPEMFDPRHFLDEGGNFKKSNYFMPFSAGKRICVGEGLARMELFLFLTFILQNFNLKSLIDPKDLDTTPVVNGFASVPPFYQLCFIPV

[24] = target: T1, DNA gyrase (Staphylococcus aureus) (UniProt P0A0K8+P20831); assay: Inhibition of Staphylococcus aureus DNA Gyrase assessed as reduction in supercoiling pBR322 DNA by measuring induction of double strand breaks at 200 uM by ethidium bromide staining based agarose gel electrophoresis; assay type: protein-complex assay
[25] = target: T1, DNA gyrase (Staphylococcus aureus); assay: Inhibition of Staphylococcus aureus DNA Gyrase assessed as reduction in supercoiling pBR322 DNA by measuring induction of single strand breaks at 100 uM by ethidium bromide staining based agarose gel electrophoresis; assay type: protein-complex assay
DNA gyrase [26] = target: DNA gyrase (Staphylococcus aureus, UniProt P0A0K8+P20831, D83N); assay: Inhibition of Staphylococcus aureus DNA Gyrase D83N mutant assessed as reduction in supercoiling pBR322 DNA by measuring relaxation by bromophenol blue staining based TAE gel method
Streptococcus pyogenes = assay: Antibacterial activity against Streptococcus pyogenes isolates by CLSI method; assay type: functional

With `COc1ccc2ncc(F)c(C(O)C[C@H]3OC[C@H](NCc4ccc5c(n4)NC(=O)CS5)CO3)c2c1` (mixture of isomers) the MIC (Staphylococcus aureus [1]) was 0.25 µg/mL (≈ 0.499 µM), the IC50 (Topoisomerase IV) was 1.5 µM and the MIC (Staphylococcus aureus [2]) was 4 µg/mL (≈ 7.99 µM). The MIC (Staphylococcus aureus [3]) was 0.5 µg/mL (≈ 0.999 µM), the MIC (Staphylococcus aureus [4]) was at most 0.25 µg/mL and the IC50 (DNA gyrase [5]) was 0.33 µM. The IC50 (K562) was 56 µM, the MIC (Staphylococcus aureus [6]) was 0.25 µg/mL (≈ 0.499 µM) and the IC50 [7] was over 50 µM.

With `COc1ccc2ncc(F)c(C(O)C[C@H]3OC[C@H](NCc4ccc5c(c4)OCCO5)CO3)c2c1` (mixture of isomers) the IC50 [8] was 8 µM, the MIC50 (Acinetobacter baumannii) was 32 µg/mL (≈ 68 µM) and the MIC (Staphylococcus aureus [1]) was 0.125 µg/mL (≈ 0.266 µM). The solubility thermodynamic [9] was 186 µM (≈ 87.5 µg/mL), the IC50 (Topoisomerase IV) was 5.5 µM and the MIC (Staphylococcus aureus [2]) was 2 µg/mL (≈ 4.25 µM). It also gave an intrinsic clearance (CLint) [10] of 835 µL/min/mg, a fraction unbound [11] of 0.11 and a fraction unbound [12] of 0.11. For the same compound, the MIC50 (Bacillus anthracis) was 2 µg/mL (≈ 4.25 µM), the MIC90 (Bacillus anthracis) was 8 µg/mL (≈ 17 µM) and the MIC (Staphylococcus aureus [3]) was 0.125 µg/mL (≈ 0.266 µM). The half-life at 2 µM [13] was 6.54 min, the fraction unbound [14] was 0.11 and the MIC (Staphylococcus aureus [4]) was 0.125 µg/mL (≈ 0.266 µM). For the same compound, the IC50 (DNA gyrase [5]) was 0.064 µM, the MIC50 (Staphylococcus aureus [15]) was 0.12 µg/mL (≈ 0.255 µM) and the MIC (Staphylococcus aureus [6]) was 0.125 µg/mL (≈ 0.266 µM). It also gave an IC50 [7] of 23.8 µM, an MIC50 (Streptococcus pneumoniae) of 1 µg/mL (≈ 2.13 µM) and an MIC50 (Enterococcus sp.) of 0.12 µg/mL (≈ 0.255 µM). The MIC (Staphylococcus aureus [16]) was 0.25 µg/mL (≈ 0.531 µM).

With `COc1ccc2ncc(F)c(C(O)C[C@H]3OC[C@H](NCc4cc5c(nn4)OCCS5)CO3)c2n1` (mixture of isomers) the half-life [17] was 21 min, the MIC (Staphylococcus aureus [1]) was 1 µg/mL (≈ 2.04 µM) and the Papp A→B [18] was 7.85 ×10⁻⁶ cm/s. For the same compound, the IC50 (Topoisomerase IV) was 11 µM, the MIC (Staphylococcus aureus [2]) was 8 µg/mL (≈ 16.3 µM) and the Activity (HepaRG) was 17%. It also gave a Papp B→A [19] of 94.8 ×10⁻⁶ cm/s, an inhibition at 10 µM (CYP2C8) of over 50% and an inhibition at 10 µM (CYP2C9) of over 50%. The Ratio IC50 (Staphylococcus aureus [20]) was 47, the inhibition at 10 µM (CYP2D6) was over 50% and the MIC (Staphylococcus aureus [3]) was 0.5 µg/mL (≈ 1.02 µM). The half-life [21] was 26 min, the MIC (Staphylococcus aureus [4]) was 0.5 µg/mL (≈ 1.02 µM) and the inhibition at 10 µM (CYP1A2) was over 50%. It also gave an IC50 (DNA gyrase [5]) of 0.24 µM, an inhibition [22] of over 45% and an MIC (Staphylococcus aureus [6]) of 0.5 µg/mL (≈ 1.02 µM). For the same compound, the inhibition [23] was over 45%, the inhibition at 10 µM (CYP2B6) was over 50% and the inhibition at 10 µM (CYP2C19) was over 50%.

For `O=C(O)c1cn(C2CC2)c2cc(N3CCNCC3)c(F)cc2c1=O`, the Activity [24] was “Active” and the Activity [25] was “Active”.

With `COc1ccc2ncc(F)c(C[C@H](O)[C@H]3OC[C@H](NCc4cc5c(cn4)OCCO5)CO3)c2n1` the MIC50 (Acinetobacter baumannii) was 64 µg/mL (≈ 135 µM), the MIC (Staphylococcus aureus [1]) was at most 0.25 µg/mL and the IC50 (Topoisomerase IV) was 1.3 µM. It also gave an MIC (Staphylococcus aureus [2]) of 4 µg/mL (≈ 8.47 µM), an MIC50 (Bacillus anthracis) of 2 µg/mL (≈ 4.23 µM) and an MIC90 (Bacillus anthracis) of 8 µg/mL (≈ 16.9 µM). It also gave an MIC (Staphylococcus aureus [3]) of 0.125 µg/mL (≈ 0.265 µM), an MIC (Staphylococcus aureus [4]) of 0.25 µg/mL (≈ 0.529 µM) and an IC50 (DNA gyrase [5]) of 0.039 µM. It also gave an MIC50 (Staphylococcus aureus [15]) of 0.25 µg/mL (≈ 0.529 µM), an MIC (Staphylococcus aureus [6]) of 0.125 µg/mL (≈ 0.265 µM) and an IC50 [7] of 145 µM. For the same compound, the MIC50 (Streptococcus pneumoniae) was 0.5 µg/mL (≈ 1.06 µM), the IC50 (DNA gyrase [26]) was 13 µM and the MIC50 (Enterococcus sp.) was 0.12 µg/mL (≈ 0.254 µM).

Work on `C[C@H]1COc2c(N3CCN(C)CC3)c(F)cc3c(=O)c(C(=O)O)cn1c23.C[C@H]1COc2c(N3CCN(C)CC3)c(F)cc3c(=O)c(C(=O)O)cn1c23.O` [LEVOFLOXACIN] yielded an MIC50 (Streptococcus pyogenes) of 8 µg/mL and an MIC90 (Streptococcus pyogenes) of 64 µg/mL.

In the case of `COc1ccc2ncc(F)c(C(O)C[C@H]3OC[C@H](NCc4ccc5c(n4)NC(=O)CS5)CO3)c2n1` (mixture of isomers), the MIC (Staphylococcus aureus [1]) is reported as 0.125 µg/mL (≈ 0.249 µM), the IC50 (Topoisomerase IV) is reported as 2.8 µM and the MIC (Staphylococcus aureus [2]) is reported as 2 µg/mL (≈ 3.99 µM). It also gave an MIC (Staphylococcus aureus [3]) of 0.25 µg/mL (≈ 0.498 µM), an MIC (Staphylococcus aureus [4]) of at most 0.25 µg/mL and an IC50 (DNA gyrase [5]) of 0.054 µM. For the same compound, the IC50 (K562) was 52.1 µM, the MIC (Staphylococcus aureus [6]) was at most 0.25 µg/mL and the IC50 [7] was over 50 µM.

Reference: ChEMBL document CHEMBL4837261, “Optimization of TopoIV Potency, ADMET Properties, and hERG Inhibition of 5-Amino-1,3-dioxane-Linked Novel Bacterial Topoisomerase Inhibitors: Identification of a Lead with In Vivo Efficacy against MRSA” (J Med Chem, 2021)
